# ADAM17 inh = inhibitors of human ADAM17; recombinant ADAM17, EDANS/DABCYL FRET peptide cleavage; inhibition, % at 6.95 µM; 370,000 tested, 0.83% active;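 active = inhibition above the mean of compounds lying between control limits plus 3 SD, set per campaign, cut at about 8.5% in these data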;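 note: 0% = DMSO-only wells as the low control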
# CaV13 ICDI inh = Primary screen for inhibitors of IQ motif and Ca2+-dependent inactivation inhibitor domain binding in CACNA1D, Förster resonance energy transfer in living cells, …; HEK cells, CFP/YFP FRET ICDI-IQ, plate reader, 10 min; percent FRET-ratio fall versus neutral wells; inhibition, % at 12.3 µM; 340,000 tested, 0.098% active;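 active = mean replicate inhibition of at least 30% and at least 1% of replicates passing that level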;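 note: 0% = median of the neutral control wells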
# Arrestin-AP2 inh = inhibitors of human beta-arrestin and AP2 interaction; AID 504490; FITC-arrestin peptide / GST-AP2 beads, flow cytometry; AP2 beta2 appendage carries R879A mutation; 340,000 tested, 0.31% active; inhibition, % at 10 µM;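 active = inhibition above a set limit, near 3 SD of compounds lacking own fluorescence, cut at about 54% in these data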;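 note: plate controls were DMSO wells for no effect and 5 µM unlabelled arrestin peptide for full effect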
#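 System: GST-AP2 R879A glutathione beads. Medium: PBS with 0.05% Tween 20 and 0.1% BSA. Also added: FITC-arrestin peptide, 50 nM. Incubation: 12 min plus 1 h, RT. Measured by: high-throughput flow cytometry of beads, ex 488, em 535 nm. Evaluation: percent drop in bead-associated FITC signal.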
# FAS-TE inh = FAS thioesterase (human) inhibition; recombinant FAS-TE, OMFH fluorogenic substrate, fluorescence endpoint; inhibition, % at 15 µM; 360,000 tested, 0.67% active; P49327;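 active = compounds whose normalised, plate-corrected inhibition of enzyme fluorescence in the single-dose primary screen is 50% or more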;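 note: 0% = DMSO with enzyme and 100% = substrate without enzyme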
# CendR NRP1 mod = alters CendR peptide binding to human NRP-1. O14786. FAM-RPARPAR peptide binding to NRP-1, fluorescence polarization. inhibition, % at 25 µM. 360,000 tested, 0.85% active;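 active = inhibition or corrected inhibition above about 18%, plus a signal ratio from 0.5 to 1.5, limit read from the data, passing the limit was not always enough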
# ADAM10 inh = inhibitors of human ADAM10; O14672; recombinant ADAM10, EDANS/DABCYL FRET peptide cleavage, 3 h; inhibition, % at 7 µM; 370,000 tested, 0.62% active; AID 720582;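 active = inhibition above a per-campaign cutoff equal to the mean of compounds falling between control-based bounds plus 3 SD, cut at about 20% in these data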;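 note: 0% = DMSO wells while the 100% control is not disclosed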
# Target sequence (O14672 214-748 limits assumed): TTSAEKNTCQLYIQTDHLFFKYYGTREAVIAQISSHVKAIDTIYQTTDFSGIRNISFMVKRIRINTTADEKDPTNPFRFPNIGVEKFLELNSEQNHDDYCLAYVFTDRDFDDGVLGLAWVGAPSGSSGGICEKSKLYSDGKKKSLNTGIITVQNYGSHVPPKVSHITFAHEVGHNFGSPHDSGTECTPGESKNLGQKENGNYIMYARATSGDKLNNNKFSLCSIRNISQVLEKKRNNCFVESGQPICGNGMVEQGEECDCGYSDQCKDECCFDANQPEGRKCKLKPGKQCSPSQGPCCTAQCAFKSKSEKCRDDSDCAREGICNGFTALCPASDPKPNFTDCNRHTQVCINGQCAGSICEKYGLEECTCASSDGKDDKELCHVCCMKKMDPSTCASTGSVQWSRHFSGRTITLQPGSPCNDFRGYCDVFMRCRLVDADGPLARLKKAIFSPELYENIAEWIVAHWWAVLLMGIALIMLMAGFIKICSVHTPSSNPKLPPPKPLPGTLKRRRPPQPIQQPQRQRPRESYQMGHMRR
# An asterisk follows results filed as active; i = inactive; ? = inconclusive; nt = no result shown; ! = not active in a repeat. An excerpt weighted towards active compounds, which were near 2.9% of everything screened.
SMILES,ADAM17 inh,CaV13 ICDI inh,Arrestin-AP2 inh,FAS-TE inh,CendR NRP1 mod,ADAM10 inh
CS(=O)(=O)N(CC(=O)Nc1ccccc1-c1ccccc1)c1ccccc1,-4.0,-4.3,7.4,4.4,19.3,-4.8
C=CCn1c(N)cc(=O)nc1SC(C)C(=O)Nc1cccc2ccccc12 (stereo not given),-22.4,-5.5,-2.6,-8.5,21.6*,-46.4
Cc1c(C(=O)NCc2ccc(F)cc2)sc(=O)n1Cc1ccccc1F,2.1,?,nt,7.4,5.7,-2.8
O=C(CCc1ccccc1)N[C@H]1[C@H](O)CCC[C@@]12C(=O)N(Cc1ccccc1)c1ccc(-c3ccccc3)cc12,4.7,nt,nt,nt,nt,13.2
O=C(c1ccc(C(F)(F)F)cc1)N1CCC(=O)N(C(CO)Cc2ccccc2)CC1 (stereo not given),1.4,-11.3,-0.9,16.2,26.5*,6.2
CC(C)CC(=O)N1CCN(c2ccc([N+](=O)[O-])c(NCc3ccccc3)c2)CC1,12.7*,-5.3,-1.1,27.1,7.0,18.3
COc1cc(F)ccc1-c1csc(C(O)c2ccc(F)cc2)n1 (stereo not given),3.7,-10.1,nt,11.3,2.8,2.2
Cc1ccn2c(c1)nc(=O)c1cc(S(=O)(=O)N3CCOCC3)ccc12,-239.6,-15.9,-3.4,-4.2,20.9*,i
Cc1ccccc1N=C(NOCc1ccccc1)c1nonc1N,0.4,nt,-1.8,17.9,-1.6,17.3
CCN1CCS/C1=C\C=C\C1=[N+](CC)CCS1,1.3,84.1*,-39.8,-6.3,-11.0,2.1
Cc1ccc(S(=O)(=O)N2CCN(C(=O)COC(=O)/C=C/c3ccc([N+](=O)[O-])cc3)CC2)c(C)c1,-3.3,-5.5,-12.6,-6.6,11.5,-8.3
Cc1ccccc1OCC(O)CNC1CCC(NCC(O)COc2ccccc2C)CC1 (stereo not given),0.8,-4.1,2.1,-7.3,19.8*,2.3
N#Cc1ccccc1OCC(=O)OCC(=O)N1CCCC1,-0.3,-6.5,-0.7,-2.1,19.1*,-12.3
CC(=O)Nc1nc(-c2ccc(-c3ccccc3)cc2)cs1,-2.1,-5.7,nt,-1.7,21.0*,-15.8
CC(C)n1nnnc1C1(C)CCCCC(=O)N1Cc1cccc(C(F)(F)F)c1 (stereo not given),1.9,nt,nt,nt,nt,3.7
CC(C)=CCCC(C)CN1CCC(n2nccc2NC(=O)C2CCCC2)CC1 (stereo not given),-2.7,-9.1,-5.9,2.6,-4.3,4.8
Cc1onc(-c2ccccc2Cl)c1C(=O)N1CCOC12CCCCC2,1.8,1.0,-5.0,-1.5,2.7,5.4
CCN(c1ccccc1)S(=O)(=O)c1ccc(Cl)c(NC(=O)CSc2nc(N)cc(=O)[nH]2)c1,-5.6,-2.8,nt,-15.4,5.6,-3.3
CCOC(=O)C1=C(C)N(C)C(=O)NC1c1cc2c(cc1Br)OCO2 (stereo not given),-0.5,-5.4,2.1,-2.8,21.2*,6.8
CC1(C)CC(=O)C2=C(C1)Oc1ncn3nc(-c4cccnc4)nc3c1C2c1ccccc1 (stereo not given),-4.2,nt,-10.7,10.6,31.1*,1.4
Cc1cc(N/C(=N/S(=O)(=O)c2cc(F)ccc2F)c2ccccc2)n(-c2ccccc2)n1,-0.5,-5.0,-11.2,18.0,26.6*,-6.1
COc1ccc(C(=O)NC2CC2)cc1OC1CCN(Cc2ccccc2)CC1,0.2,nt,3.4,-1.3,22.4*,4.5
NC(=O)c1cc([N+](=O)[O-])ccc1NCc1cccnc1,-1.6,41.9*,12.6,3.2,1.4,-2.3
CCOC(=O)N(C)[C@H]1C[C@H]2c3[nH]c4ccccc4c3CCN2C(=O)[C@H]1[C@H](C)O,i,-5.5,nt,nt,nt,i
O=C(C1CCN(S(=O)(=O)c2ccc(Br)s2)CC1)N1CCc2ccccc21,nt,nt,-4.0,24.5,43.3*,nt
SMILES,ADAM17 inh,CaV13 ICDI inh,Arrestin-AP2 inh,FAS-TE inh,CendR NRP1 mod,ADAM10 inh
O=C(Nc1ccc(N2CCOCC2)cc1)c1cc(-n2cnnc2)ccc1Cl,-1.0,-5.8,-3.8,-2.3,26.2*,-2.8
O=C(Nc1ccc2c(c1)OCCO2)C1C(=O)Nc2ccccc2C(=O)N1C1CCCCC1 (stereo not given),-6.8,-7.8,nt,nt,21.0*,-14.3
CCc1nc2c(OCC(=O)c3ccc(Cl)cc3Cl)cccn2c1N(C=O)Cc1ccc(OC)cc1,-6.2,-6.1,nt,18.1,-22.3,-30.8
COc1ccc(N2CCN(C(=O)CNC(=O)Cc3ccccc3)CC2)cc1,-1.9,-6.2,3.0,-5.9,-3.6,-12.3
O=C1[C@H]2[C@@H](c3ccc(F)cc3)N3C(=O)N(c4ccc(Br)cc4)C(=O)[C@@]3(Cc3ccccc3)[C@H]2C(=O)N1C1CCCCC1,-1.1,-12.9,-5.9,91.7*,9.8,8.1
CCCCCCCCN1C(=O)[C@H](CC(=O)NCC23CC4CC(CC(C4)C2)C3)C[C@@]2(C(=O)OCC)CCC=C12,0.3,-3.3,nt,nt,-15.4,3.9
CC[C@@]12C(=O)N(c3cccc(Cl)c3)C(=O)N1[C@H](c1ccc(Br)cc1)[C@@H]1C(=O)N(C(C)(C)C)C(=O)[C@@H]12,4.7,-10.7,-16.3,56.2*,0.6,13.5
O=C(CN(CC1CCCO1)C(=O)CNS(=O)(=O)c1ccc(Cl)cc1)NCC1CCCO1 (stereo not given),-5.0,-5.1,7.7,-5.8,30.2*,-2.0
COc1ccccc1C(=O)NC1CCCCN(Cc2cccc(F)c2)C1=O (stereo not given),-0.8,nt,nt,nt,nt,2.9
CC(C)(C)Cc1c(-c2ccco2)nc2ccc(Cl)cn12,-0.8,-8.1,nt,6.8,-5.7,-11.0
Cc1ccc(C)c(SCC(=O)NC(=O)NC2CCCC2)c1,-4.1,-2.6,-3.2,8.4,-2.7,0.7
CN(C)CC/C=C1/c2ccccc2Sc2ccc(Cl)cc21,-3.3,-5.4,-3.8,8.3,26.9*!,-2.7
O=c1c2ccccc2c(-c2cccc(C(F)(F)F)c2)nn1-c1ccccc1,1.6,-3.6,-7.4,31.7,-3.7,1.9
CC(C)(C)OC(=O)N1CCC(NC(=O)c2nc[nH]c2C(=O)N2CCc3ccccc3C2)CC1,-1.8,-3.5,3.1,-7.2,30.0*,-1.6
O=c1oc2c(-c3cccc(F)c3)cc(O)cc2s1,-4.1,-3.1,-4.7,13.1,33.3*,-2.6
CCC1(c2ccc(F)cc2)NC(=O)N(CC(=O)Nc2cccc(S(=O)(=O)N3CCCCC3)c2)C1=O (stereo not given),3.0,-6.0,21.6,7.2,31.0*,15.8
O=[N+]([O-])c1cc([N+](=O)[O-])c(Oc2cccc3ccccc23)cc1NN1CCCCC1,-1.7,nt,2.9,22.1,-2.3,-13.5
COc1ccc(/C=N/Nc2nc(C)c([N+](=O)[O-])c(N(C)c3ccccc3)n2)cc1OC,-2.0,nt,-6.9,4.3,28.3*,1.1
Cn1cnnc1SCC(=O)Nc1nc(-c2ccccc2)cs1,0.5,-6.3,4.2,0.3,19.8*,7.5
C[C@H]1CN([C@@H](C)CO)C(=O)c2cc(C#Cc3ccccn3)cnc2O[C@@H]1CN(C)Cc1ccccc1,-3.7,-6.4,nt,-8.7,3.3,-11.2
COc1ccc(CCNC(=O)c2ccc(N(C)S(=O)(=O)c3ccc(C)cc3)cc2)cc1,2.6,nt,6.3,17.3,21.4*,0.4
Cc1cccc(C2=NN(c3ccc(Br)cc3)[C@@H](C(=O)N3CCOC3=O)[C@@H]2c2ccc(Cl)cc2)c1,nt,nt,1.9,74.3*,-11.5,nt

# Assay outcomes as filed in PubChem BioAssay.
